High-throughput results: PubChem, The Scripps Research Institute Molecular Screening Center
The list is not random: actives were taken first. Their share in the collection is about 3.9%.
CHRM1 antagonist – human CHRM1 antagonism | P11229 | CHO-K1 hM1, Fluo-8 calcium fluorescence, ACh EC80 antagonist | inhibition, % at 3 µM | 360,000 compounds, 1.3% hits | AID 588852;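 active = percent inhibition above its own plate's cutoff, namely the mean of that plate's compound wells plus 3 SD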;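 note: peak over basal fluorescence ratio during 140 s after agonist addition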
TAAR1 agonist – human TAAR1 agonism. activation, % at 3 µM. AID 624467. CHO RD-HGA16 TAAR1, Fluo-8 calcium fluorescence; vehicle wells 0%, saturating PEA agonist 100%. 360,000 compounds, 0.99% hits;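 active = activation above the mean activation of all test compounds in the run plus 3 SD, cut at about 38% in these data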
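Test system: RD-HGA16 (CHO) cells co-expressing Gα16 and hTAAR1 / Benchmarks: DMSO vehicle as 0%, PEA at EC100 as 100% / Repeats: no replicates (n 1) / Measure: % activation from peak over basal fluorescence ratio, DMSO-to-PEA scaled / Timing: 17-24 h plating, Fluo-8 75 min 37 °C, 30 min RT / Technique: kinetic Fluo-8 calcium fluorescence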
M1 PAM – human CHRM1 positive allosteric modulation | P11229 | CHO-K1 hM1, Fluo-8 calcium fluorescence, ACh EC20; 0% = ACh EC20, 100% = maximal ACh | activation, % at 3 µM | 360,000 compounds, 0.088% hits | AID 588819; in the data active = activation above about 19%, passing the limit was not always enough
M1 ag – agonists of human M1 muscarinic receptor; P11229; CHO-K1 hM1, Fluo-8 calcium fluorescence, agonist mode; 0% DMSO, 100% acetylcholine EC100; activation, % at 3 µM; 360,000 compounds, 0.33% hits;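 active = activation above the run's mean compound activation plus 3 SD, cut at about 16% in these data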;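 note: peak over basal fluorescence ratio within a 140 s kinetic read after compound addition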
TAAR1 antag – human TAAR1 antagonism; Q96RJ0; inhibition, % at 3 µM; AID 624466; CHO RD-HGA16 TAAR1, Fluo-8 calcium fluorescence, antagonist; 360,000 compounds, 1.5% hits;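 active = inhibition above a per-plate cutoff, the mean inhibition of test compounds on that plate plus 3 SD, cut at about 49% in these data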
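Test system: hTAAR1-expressing CHO RD-HGA16 cells, Gα16-coupled; Probe or stimulus: EC80 β-phenethylamine stimulus; Compound dosing: single nominal final test compound concentration of 3 µM; Timing: 140 s kinetic read after compound, 140 s after agonist; Signal: Fluo-8 calcium-sensitive fluorescence; Measure: % inhibition of agonist calcium response; Controls: DMSO and EC80 PEA controls.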
m5-HT2A agonist – mouse HTR2A agonism via beta-arrestin recruitment; activation, % at 7.6 µM; AID 624169; CHO-K1 mHTR2A beta-arrestin complementation, luminescence; percent of 30 µM serotonin response; 360,000 compounds, 0.66% hits;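 active = activation above a run cutoff, the mean activation of all tested compounds plus 3 SD, cut at about 14% in these data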
Target sequence (P35363 whole entry, looked up): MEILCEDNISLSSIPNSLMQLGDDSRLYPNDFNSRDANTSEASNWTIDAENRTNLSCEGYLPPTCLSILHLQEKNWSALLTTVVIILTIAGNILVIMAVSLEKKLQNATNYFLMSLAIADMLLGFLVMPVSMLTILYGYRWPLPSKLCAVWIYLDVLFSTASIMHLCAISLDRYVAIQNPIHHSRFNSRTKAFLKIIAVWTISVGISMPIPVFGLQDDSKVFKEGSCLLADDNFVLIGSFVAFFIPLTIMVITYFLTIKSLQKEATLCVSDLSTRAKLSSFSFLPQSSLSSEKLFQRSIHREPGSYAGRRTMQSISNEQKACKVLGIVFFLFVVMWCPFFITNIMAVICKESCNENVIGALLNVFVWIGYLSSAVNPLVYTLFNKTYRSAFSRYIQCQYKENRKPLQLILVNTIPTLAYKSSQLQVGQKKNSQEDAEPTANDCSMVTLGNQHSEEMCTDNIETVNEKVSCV
Numbers stand for hits; 0 = inactive; - = no result shown.

SMILES | CHRM1 antagonist | TAAR1 agonist | M1 PAM | M1 ag | TAAR1 antag | m5-HT2A agonist
CCN=C1NC(c2cccc(Cl)c2)C(C(=O)OC)=C(C)N1Cc1ccc(C(F)(F)F)cc1 (stereo not drawn) | - | 0 | - | - | 0 | -
Cc1ccnc(NC(=O)C(Cc2ccccc2)NC(=O)c2ccccc2)c1 (stereo not drawn) | 0 | 0 | 0 | 0 | 0 | 0
O=C(Nc1cccc(Cl)c1)Nc1cccc(Cl)c1 | 0 | 0 | 0 | 0 | 0 | 0
CCOc1ccc(NS(=O)(=O)c2ccc(C(=O)NCC3(N4CCCCC4)CCCCC3)cc2)cc1 | 0 | 0 | 0 | 0 | 0 | 0
COC(=O)c1sc(-c2ccc(C(C)(C)C)cc2)cc1NC(=O)c1ccccc1C(=O)O | 0 | 0 | 0 | 0 | 0 | 0
COc1ccc(C(=O)c2c(-c3cccc(C)c3)oc3ccc(N4CCOCC4)cc23)cn1 | 0 | 0 | 0 | 0 | 0 | 0
CCOC(=O)c1ccc(-n2cnc(-c3ccc([N+](=O)[O-])cc3)c2)cc1 | 0 | 0 | 0 | 0 | 0 | 0
COc1ccc(C(O)(CCN2CCCCC2)C2CCCCC2)cc1 (stereo not drawn) | 101.2 | 0 | 0 | 0 | 0 | 0
O=S(=O)(c1ccc(NC(=S)NCc2cccnc2)cc1)N1CCCCC1 | 44 | 0 | 0 | 0 | 0 | 0
O=[N+]([O-])c1ccc(-c2csc(N3CCc4ccccc4C3)n2)cc1 | 0 | 40 | 0 | 0 | 0 | 0
Cc1ccc2nc(SCC(=O)Nc3cc(C)on3)nc(=O)n2c1 | 0 | 0 | 0 | 0 | 0 | 0
CC12CC3CC(C1)CC(C(=O)NNC(=O)c1ccncc1)(C3)C2 | 63 | 0 | 0 | 0 | 0 | 0
Cc1ccc(C(=O)N[C@@H](Cc2ccccc2)C(=O)N2CCC3(CC2)NCCc2[nH]cnc23)cc1C | 47 | 0 | 0 | 0 | 0 | 0
COc1ccc(NCc2ccc(OC)c(Cn3ccnc3)c2)c(OC)c1 | 34 | 0 | 0 | 0 | 0 | 0
CCN(c1ccc(NS(=O)(=O)c2cc(Cl)ccc2Cl)cc1)C(C)C | 76 | 0 | 0 | 0 | 0 | 0
O=S(=O)(Nc1nc(-c2sccc2Cl)cs1)c1cc(Cl)ccc1Cl | 0 | - | 0 | 0 | - | 20
Cc1cccc(C)c1NC(=O)C1CCCN1C(=O)Nc1cccc(F)c1 (stereo not drawn) | 0 | 0 | 0 | 0 | 0 | 0
CCCN(C(=O)CSCc1ccccc1C)c1c(N)n(Cc2ccccc2)c(=O)[nH]c1=O | 0 | 0 | 25.9 | 0 | 0 | 0
COc1ccc(Cc2nnc(NC(=O)Nc3ccc(C)cc3)s2)cc1OC | 0 | 0 | 0 | 0 | 0 | 0
COc1ccc(CCNC(=O)/C=C\c2ccccc2)cc1OC | 0 | 0 | 0 | 0 | 0 | 0
Cc1cc(/C=N/NC(N)=S)c(C)n1-c1ccc(Cl)c(Cl)c1 | 0 | 0 | 0 | 0 | 50 | 0
CC(=O)Nc1ccc(SCCN2CC[C@@H](C)CCC2=O)cc1 | 0 | 0 | 0 | 0 | 0 | 0
CCCn1c(N)c(C(=O)CSc2nnc(-c3ccoc3C)n2C)c(=O)n(C)c1=O | 0 | 0 | 0 | 0 | 0 | 0
CC(C)NC(=O)N1c2ccccc2Sc2ccccc21 | 0 | 0 | 0 | 0 | 0 | 0
CC(C)CNCC(=O)N1c2ccccc2Sc2ccccc21 | 92.7 | 0 | 0 | 0 | 0 | 0
SMILES | CHRM1 antagonist | TAAR1 agonist | M1 PAM | M1 ag | TAAR1 antag | m5-HT2A agonist
Cc1c(C(=O)OCC[N+]2(C)CCCCC2)oc2ccccc12 | 54 | 0 | 0 | 0 | 0 | 0
O=C(Nc1cccnc1)OCc1ccccc1 | 0 | 0 | 0 | 0 | 0 | 0
COc1ccc(Br)cc1/C=C/C(=O)Nc1c(C)cccc1C | 0 | 0 | 0 | 0 | 0 | 0
CCc1ccc(OC)c(S(=O)(=O)Nc2ccc(Cc3ccncc3)cc2)c1 | 36 | 0 | 0 | 0 | 0 | 0
COc1ccc(/C=C(/NC(=O)c2ccco2)C(=O)N2CCCCC2)cc1 | 0 | 0 | 0 | 0 | 0 | 0
COc1ccc(NC(=O)COc2cccc3c2OC(C)(C)C3)cc1OC | 31 | 0 | 0 | 0 | 0 | 0
CCN(CC)S(=O)(=O)c1cccc(NC(=O)COC(=O)c2[nH]c(C)c(C(C)=O)c2C)c1 | 30.9 | 0 | 0 | 0 | 55.0 | 0
Cc1ccc(S(=O)(=O)N2CCN(C(=O)CSc3ccc(Cl)cc3)CC2)cc1 | 0 | 0 | 0 | 0 | 0 | 0
Cc1ccc2nc(N(CCCN(C)C)C(=O)c3ccc(S(=O)(=O)N4CCc5ccccc5C4)cc3)sc2c1 | 0 | 45.1 | 0 | 0 | 0 | 0
O=C(CSc1ccncc1)Nc1ccc2ccccc2c1 | 0 | 0 | 0 | 0 | 0 | 0
O=C1NC(=S)N/C1=C\c1ccccc1OCc1ccc(C(=O)O)cc1 | 0 | 0 | 0 | 34.0 | 0 | 0
Cc1cccc(OCc2n(CC(=O)OC3CC(C)CCC3C(C)C)c3ccccc3[n+]2C)c1 (stereo not drawn) | 38 | - | 0 | 0 | - | 0
COCc1c(C(=O)OCC(=O)N(C)C2CCS(=O)(=O)C2)oc2ccccc12 (stereo not drawn) | 35.7 | 0 | 0 | 0 | 0 | 0
CCOc1ccc(S(=O)(=O)Nc2cccc(C(=O)NCC(c3ccco3)N(C)C)c2)cc1 (stereo not drawn) | 0 | 0 | 0 | 0 | 0 | 0
CCOC(=O)C1=C(C(=O)OCC)C2N(Cc3ccc(C#N)cc3)c3ccccc3[C@@]23C[C@@H](C(=O)OC)N(S(=O)(=O)c2c(C)noc2C)C3=N1 (stereo partly drawn) | - | 0 | - | - | 0 | -
Cn1c2ccsc2c2ncn(Cc3ccccc3F)c(=O)c21 | 0 | 0 | 0 | 0 | 0 | 0
CCCCc1c(-c2ccccc2OC)ncn1Cc1cccc(-c2ccccc2)c1 | - | 0 | - | - | 51 | 0
COc1ccnc(N=CNOCc2cccc(C(F)(F)F)c2)c1C#N | 0 | 0 | 0 | 0 | 0 | 0
COc1cc(/C=C2\SC(=S)N(CCC(=O)Nc3ccccn3)C2=O)cc(OC)c1OC | 0 | 0 | 0 | 0 | 0 | 0
Cc1ccc2c(c1)c1c3n2CCN=C3CCC1 | 0 | 0 | 0 | 0 | 0 | 0
O=S(=O)(Nc1ccc(Cc2ccncc2)cc1)c1ccc(Cl)c(Cl)c1 | 52 | 0 | 0 | 0 | 0 | 0
O=S1(=O)NC(=NCC(c2ccco2)N2CCCCC2)c2ccccc21 (stereo not drawn) | 57 | 0 | 0 | 0 | 0 | 0
O=C(CCN1C(=O)/C(=C/c2ccccc2Cl)SC1=S)Nc1cccnc1 | 0 | 0 | 0 | 0 | 50 | 0
COc1cc(NC(=O)CSc2nnnn2C2CCCC2)cc(OC)c1 | 0 | 0 | 0 | 0 | 0 | 0
CCCc1c(-c2cccc(Cl)c2)ncn1CCc1ccccc1OC | - | 0 | - | - | 53 | 0
NC(=O)c1ccc(NC(=O)c2ccc(COc3ccccc3Br)cc2)cc1 | 0 | 0 | 0 | 0 | 0 | 0
N=c1c2c(n(Cc3ccc(Br)cc3)c3c1CCC3)CCCC2 | 25.6 | 0 | 0 | 0 | 0 | 0
Cc1c(N2C(=O)c3ccc(Br)cc3C2=O)c(=O)n(-c2ccccc2)n1C | 74 | 0 | 0 | 0 | 0 | 0
